Data from article PMC3866226 (Molecular pharmaceutics, 2013).
“And” between values parts separate entries of the source, which are not always exact repeats. Identical values can stand only once. “Also recorded” adds a separate entry of the source. Bridge positions count the residues as written; N and C are the ends. Square brackets hold non-standard residues; d marks the D form. Peptide text beside a SMILES is read from it.

Columns and labels:
[1] = system: B16/F1 melanoma-bearing C57 mice; test: Urinary metabolites by radio-HPLC; assay type: in vivo, mouse; conditions: urine at 2 h post-injection of ~3.7 MBq via tail vein
B16/F1 melanoma cells [2] = test: Cellular internalization; assay type: cell-based, murine; conditions: after 20 min of incubation at 25 °C, acid wash pH 4.5, n=3
In short: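 Cells at 2.5×10^5/well were grown overnight at 37 °C and washed with binding medium (MEM, 25 mM HEPES pH 7.4, 0.2% BSA, 0.3 mM 1,10-phenanthroline). They were incubated at 25 °C with ~200,000 cpm HPLC-purified radiopeptide for 20–120 min (n=3). Membrane-bound activity was stripped with 40 mM sodium acetate pH 4.5/0.9% NaCl/0.2% BSA. Cells were lysed in 1 N NaOH for 5 min; both fractions were gamma-counted.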

[3] = system: B16/F1 melanoma-bearing C57 mice; test: Melanoma imaging by small animal SPECT/CT; assay type: in vivo, mouse; conditions: 2 h post-injection of 7.4 MBq via tail vein
[4] = system: B16/F1 melanoma-bearing C57 mice; test: Biodistribution in B16/F1 melanoma-bearing C57 mice; assay type: in vivo, mouse
In short: (§1)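 Female C57 mice bore subcutaneous right-flank tumours from 1×10^6 B16/F1 cells (~0.2 g at 10 days). Radiopeptide, 0.037 MBq in pH 7.4 saline, went in via tail vein. Groups of 4 were killed at 0.5, 2, 4 and 24 h; tumours and organs were weighed and gamma-counted. Blood was taken as 6.5% body weight. Blockade: co-injected 10 µg (6.1 nmol) unlabeled NDP-MSH, 2 h. Results as %ID/g or %ID, mean ± SD, n=4.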

[5] = as above; assay type: in vivo, mouse; conditions: female, C57, mouse, iv, 0.037 MBq, total radioactivity
In short: as §1

B16/F1 melanoma cells [6] = test: Cellular efflux; assay type: cell-based, murine; conditions: loaded 2 h at 25 °C, then 2 h of incubation in the culture medium
In short: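 B16/F1 cells were seeded at 2.5×10^5/well and grown overnight at 37 °C. They were loaded with radiopeptide for 2 h at 25 °C and rinsed twice with ice-cold PBS. Release into culture medium was then monitored. At 20, 40, 60, 90 and 120 min, surface-bound and intracellular radioactivity were collected separately and gamma-counted.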

[7] = system: B16/F1 melanoma-bearing C57 mice; test: Effect of L-lysine co-injection on renal and tumor uptake; assay type: in vivo, mouse; conditions: 2 h post-injection, 15 mg L-lysine
In short: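 Groups of 4 tumour-bearing C57 mice received 0.037 MBq radiopeptide mixed with 15 mg L-lysine via injection. Mice were killed at 2 h, and tumours and organs were weighed and gamma-counted. Uptake with versus without L-lysine was compared by unpaired Student's t-test, significance p<0.05.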

## CC(C)[C@H](NC(=O)[C@@H]1CCCN1C(=O)[C@H](CCCNC(=N)N)NC(=O)[C@H](CS)NC(=O)[C@H](Cc1c[nH]c2ccccc12)NC(=O)[C@H](CCCNC(=N)N)NC(=O)[C@@H](Cc1ccccc1)NC(=O)[C@H](Cc1c[nH]cn1)NC(=O)[C@H](CCC(=O)O)NC(=O)[C@H](CS)NC(=O)[C@H](CS)NC(=O)[C@H](CCCCN)NC(=O)[C@@H]1CC(=O)N[C@@H](CCCNC(=N)N)C(=O)N[C@@H](C(C)C)C(=O)N[C@@H](CC(=O)O)C(=O)N[C@H](Cc2ccc(O)cc2)C(=O)N1)C(N)=O [^99mTc-RVD-Lys-(Arg^11)CCMSH, metal not drawn] (RVD[dY]DKCCEH[dF]RWCRPV-NH2; lactam N-5)
[1]
  Remained intact in the urine: Approximately 70%
  Transformed to a more hydrophobic compound in the urine: 30%
B16/F1 melanoma cells [2]
  Activity internalized in the cells: ~72%
[3]
  Visualization of flank B16/F1 melanoma lesions by SPECT/CT: clearly visualized
[4]; 0.5 h post-injection
  Renal uptake as % of the renal uptake of ^99mTc-RTD-Lys-(Arg^11)CCMSH: 62%
[4]; 2 h post-injection
  Renal uptake as % of the renal uptake of ^99mTc-RTD-Lys-(Arg^11)CCMSH: 70%
[4]; 2 h post-injection, NDP blockade
  Uptake ratio Tumor/Blood: 2.75
[4]; 4 h post-injection
  Renal uptake as % of the renal uptake of ^99mTc-RTD-Lys-(Arg^11)CCMSH: 70%
[5]; blood
  tissue uptake at 0.5 h: 1.5 ± 0.52 %ID/g
  tissue uptake at 2 h: 0.49 ± 0.05 %ID/g
  tissue uptake at 4 h: 0.54 ± 0.45 %ID/g
  tissue uptake at 24 h: 0.07 ± 0.02 %ID/g
[5]; bone
  tissue uptake at 0.5 h: 1.6 ± 0.73 %ID/g
  tissue uptake at 2 h: 0.57 ± 0.08 %ID/g
  tissue uptake at 4 h: 0.54 ± 0.28 %ID/g
  tissue uptake at 24 h: 0.47 ± 0.05 %ID/g
[5]; brain
  tissue uptake at 0.5 h: 0.15 ± 0.05 %ID/g
  tissue uptake at 2 h: 0.04 ± 0.01 %ID/g
  tissue uptake at 4 h: 0.02 ± 0.01 %ID/g
  tissue uptake at 24 h: 0.03 ± 0.01 %ID/g
[5]; heart
  tissue uptake at 0.5 h: 0.74 ± 0.43 %ID/g
  tissue uptake at 2 h: 0.26 ± 0.15 %ID/g
  tissue uptake at 4 h: 0.16 ± 0.03 %ID/g
  tissue uptake at 24 h: 0.1 ± 0.07 %ID/g
[5]; intestines
  tissue uptake dose at 0.5 h: 1.36 ± 0.27 %ID
  tissue uptake dose at 2 h: 1.59 ± 1.08 %ID
  tissue uptake dose at 4 h: 0.95 ± 0.3 %ID
  tissue uptake dose at 24 h: 0.44 ± 0.22 %ID
[5]; kidneys
  tissue uptake at 0.5 h: 90.2 ± 15.4 %ID/g
  tissue uptake at 2 h: 94 ± 18.3 %ID/g
  tissue uptake at 4 h: 73.9 ± 3.73 %ID/g
  tissue uptake at 24 h: 44.3 ± 12.1 %ID/g
[5]; liver
  tissue uptake at 0.5 h: 1.86 ± 0.17 %ID/g
  tissue uptake at 2 h: 1.4 ± 0.34 %ID/g
  tissue uptake at 4 h: 1.59 ± 0.13 %ID/g
  tissue uptake at 24 h: 1.21 ± 0.26 %ID/g
[5]; lung
  tissue uptake at 0.5 h: 2.01 ± 0.97 %ID/g
  tissue uptake at 2 h: 0.87 ± 0.4 %ID/g
  tissue uptake at 4 h: 0.49 ± 0.43 %ID/g
  tissue uptake at 24 h: 0.19 ± 0.1 %ID/g
[5]; muscle
  tissue uptake at 0.5 h: 11.2 ± 6.02 %ID/g
  tissue uptake at 2 h: 0.17 ± 0.1 %ID/g
  tissue uptake at 4 h: 0.1 ± 0.07 %ID/g
  tissue uptake at 24 h: 0.26 ± 0.02 %ID/g
[5]; pancreas
  tissue uptake at 0.5 h: 0.62 ± 0.25 %ID/g
  tissue uptake at 2 h: 0.1 ± 0.02 %ID/g
  tissue uptake at 4 h: 0.08 ± 0.08 %ID/g
  tissue uptake at 24 h: 0.18 ± 0.07 %ID/g
[5]; skin
  tissue uptake at 0.5 h: 9.59 ± 0.62 %ID/g
  tissue uptake at 2 h: 0.69 ± 0.18 %ID/g
  tissue uptake at 4 h: 0.35 ± 0.08 %ID/g
  tissue uptake at 24 h: 0.42 ± 0.27 %ID/g
[5]; spleen
  tissue uptake at 0.5 h: 0.82 ± 0.43 %ID/g
  tissue uptake at 2 h: 0.4 ± 0.1 %ID/g
  tissue uptake at 4 h: 0.5 ± 0.15 %ID/g
  tissue uptake at 24 h: 0.34 ± 0.06 %ID/g
[5]; stomach
  tissue uptake at 0.5 h: 1.92 ± 0.53 %ID/g
  tissue uptake at 2 h: 1.21 ± 0.61 %ID/g
  tissue uptake at 4 h: 0.96 ± 0.27 %ID/g
  tissue uptake at 24 h: 0.4 ± 0.13 %ID/g
[5]; tumor / blood
  tissue to tissue ratio at 0.5 h: 11.1
  tissue to tissue ratio at 2 h: 34.9
  tissue to tissue ratio at 4 h: 36.4
  tissue to tissue ratio at 24 h: 126
[5]; tumor / kidneys
  tissue to tissue ratio at 0.5 h: 0.19
  tissue to tissue ratio at 2 h: 0.18
  tissue to tissue ratio at 4 h: 0.27
  tissue to tissue ratio at 24 h: 0.2
[5]; tumor / lung
  tissue to tissue ratio at 0.5 h: 8.31
  tissue to tissue ratio at 2 h: 19.7
  tissue to tissue ratio at 4 h: 40.1
  tissue to tissue ratio at 24 h: 46.4
[5]; tumor
  tissue uptake at 0.5 h: 16.7 ± 5.31 %ID/g
  tissue uptake at 2 h: 17.1 ± 3.82 %ID/g
  tissue uptake at 4 h: 19.6 ± 4.68 %ID/g
  tissue uptake at 24 h: 8.81 ± 2.13 %ID/g
[5]; tumor/liver
  tissue to tissue ratio at 0.5 h: 8.98
  tissue to tissue ratio at 2 h: 12.2
  tissue to tissue ratio at 4 h: 12.3
  tissue to tissue ratio at 24 h: 7.28
[5]; tumor/muscle
  tissue to tissue ratio at 0.5 h: 1.48
  tissue to tissue ratio at 2 h: 101
  tissue to tissue ratio at 4 h: 196
  tissue to tissue ratio at 24 h: 33.9
[5]; urine
  dose excreted at 0.5 h: 44.5 ± 3.12%
  dose excreted at 2 h: 59.2 ± 9.65%
  dose excreted at 4 h: 67.5 ± 10%
  dose excreted at 24 h: 76.8 ± 8.21%
B16/F1 melanoma cells [6]
  Activity remained inside the cells (cellular efflux): 70%
[7]; versus without L-lysine
  Reduction of renal uptake by L-lysine co-injection: 41% and 40–50%
[7]; p>0.05
  Effect of L-lysine co-injection on tumor uptake: didn't affect the tumor uptake; also recorded: without affecting their tumor uptake
